The array DNA melting data of Ke et al. (doi:10.1101/2024.01.08.574731)

Legend:
[1] = melting temperature; fluorescence melt of hairpins on a sequencing array, two-state fit, raised by 9.35 °C to match UV melts; details: sodium 0.088 M
Procedure, shortened: (§1)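 Cy3 signals were normalised both to pre-quench Cy3 and to control constructs. They came from library hairpins carrying annealed Cy3 and quencher oligos on a sequenced MiSeq flow cell, imaged in 50 mM Na-HEPES pH 8.0, 25 mM NaCl, in 2.5 °C steps up to 60 °C. Bootstrapped two-state fits gave melting temperature and folding enthalpy, and four replicates were combined by inverse variance. Fitted temperatures were then raised by 9.35 °C to match UV melts.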

[2] = folding enthalpy; higher = less favourable; fluorescence melt of hairpins on a sequencing array, two-state fit; details: sodium 0.088 M
Procedure, shortened: as §1

Row | Sequence | Tm [1] | folding enthalpy [2]
1 | GATCTGAAATCAGATC ((((((....)))))) | 45.1 °C | -36.1 kcal/mol
2 | GTTTACCGAAAGGTAAC (((.(((....)))))) | 44.2 °C | -12.7 kcal/mol
3 | GCACACGGAAACGTGTAC (.(((((....))))).) | 41.2 °C | -13.8 kcal/mol
4 | CCAGAGAAATCTGG (((((....))))) | 44.4 °C | -19.2 kcal/mol
5 | GCCCTATCGAAAGATGGC (((..(((....)))))) | 37.5 °C | -23.5 kcal/mol
6 | CGGCCCCGGAAACGGCCG (((..(((....)))))) | 54.4 °C | -31.9 kcal/mol
7 | GCACACGCGAAAGCGTGC (((..(((....)))))) | 45 °C | -5.12 kcal/mol
8 | CGGACGGAAACGTCACCG ((((((....)))..))) | 34.4 °C | -11.6 kcal/mol
9 | GATCCCCCCGGGATC ((((((...)))))) | 65.8 °C | -33.1 kcal/mol
10 | GATTAACGAAAGTTTATC (((.(((....))).))) | 34.9 °C | -22.8 kcal/mol
11 | GAGGGCGAAAGCCAGCTC ((((((....)))..))) | 46.7 °C | -13.7 kcal/mol
12 | GTGTTCGAAAGAAGCAC ((((((....))).))) | 37.4 °C | -21.8 kcal/mol
13 | GATCGTACAAACGATC ((((((....)))))) | 52.6 °C | -40.2 kcal/mol
14 | GCGCCAGGAAACCGGCAC (.(((.(....).))).) | 37.4 °C | -16.6 kcal/mol
15 | CGAATGCGGAAACGCTCG (((..(((....)))))) | 37.2 °C | -15.3 kcal/mol
16 | GCTGTCGAAAGACTAAGC ((((((....)))..))) | 46.2 °C | -20 kcal/mol
17 | GCGCTAACGAAAGTTCGC (((..(((....)))))) | 45.4 °C | -21.8 kcal/mol
18 | GGGATTCCGAAAGGACCC (((..(((....)))))) | 40.3 °C | -16 kcal/mol
19 | GATCCCACTTGGGATC ((((((....)))))) | 61.1 °C | -42.5 kcal/mol
20 | GATCCACCGGTGGATC ((((((....)))))) | 60.3 °C | -50 kcal/mol
21 | GATCCTAGACAGGATC ((((((....)))))) | 50.4 °C | -36.5 kcal/mol
22 | GTTGCCTCGAAAGAGAAC (((..(((....)))))) | 25.4 °C | -12.1 kcal/mol
23 | GCCAGAGGAAACTCCGGC (((.(((....))).))) | 45.6 °C | -24.4 kcal/mol
24 | GCCAGGCGAAAGCTTCGC ((.(.((....)).).)) | 40.5 °C | -8.82 kcal/mol

Row | Sequence | Tm [1] | folding enthalpy [2]
25 | GATCTAGGTTTAGATC ((((((....)))))) | 41.1 °C | -28.5 kcal/mol
26 | GATCGGTTACCCGATC ((((((....)))))) | 57.3 °C | -41.4 kcal/mol
27 | GCGGGGCGAAAGCTCTGC ((.(.((....)).).)) | 61.9 °C | -21.9 kcal/mol
28 | GTCGAGGGAAACCTCAAC ((.((((....)))).)) | 36.5 °C | -18.1 kcal/mol
29 | GGTTCACGAAAGTGGACC (((.(((....))).))) | 63 °C | -38 kcal/mol
30 | GCCCGAACGAAAGTTGGC (((..(((....)))))) | 42.6 °C | -19.2 kcal/mol
31 | GCGTATTCGAAAGAACGC (((..(((....)))))) | 42.2 °C | -24.4 kcal/mol
32 | GATCCGTATTCGGATC ((((((....)))))) | 58.7 °C | -39.5 kcal/mol
33 | GGATGCGAAAGCAGTCC ((((((....))).))) | 52.4 °C | -22.3 kcal/mol
34 | GATCGATCATCGATC ((((((...)))))) | 50.5 °C | -33.2 kcal/mol
35 | GAGCATGGAAACATGCCC (.(((((....))))).) | 44 °C | -12.8 kcal/mol
36 | GAAAGGGAAACCTTTC ((((((....)))))) | 47 °C | -30 kcal/mol
37 | GGGTTCGGAAACGAGTCC ((..(((....)))..)) | 37.7 °C | -25.4 kcal/mol
38 | GTCGGACGAAAGTCGGAC (((.(((....))).))) | 58.5 °C | -32.3 kcal/mol
39 | GCTATGGGAAACTATAGC (((((.(....).))))) | 43.7 °C | -33.3 kcal/mol
40 | GGCATCGAAAGATTGGCC ((((((....)))..))) | 44.2 °C | -22.2 kcal/mol
41 | GCCGCCGAAAGGCGAGGC ((((((....)))..))) | 60.6 °C | -14.4 kcal/mol
42 | GTAGAGGGAAACCCCTAC ((((.((....)).)))) | 39.2 °C | -20.4 kcal/mol
43 | TGCTCGAAAGAGCA (((((....))))) | 67.7 °C | -17.9 kcal/mol
44 | GGCAACCGAAAGGTGCC (((.(((....)))))) | 66.4 °C | -33.6 kcal/mol
45 | TAGTCGAAAGACTA (((((....))))) | 49.6 °C | -17.4 kcal/mol
46 | GTTTCGGGAAACCGAGAC ((.((((....)))).)) | 47.3 °C | -21.4 kcal/mol
47 | GCGGCGCCCGC ((((...)))) | 60.9 °C | -15.9 kcal/mol
48 | GGCTTCGAAAGAAACGCC ((((((....)))..))) | 43.8 °C | -26.1 kcal/mol

Row | Sequence | Tm [1] | folding enthalpy [2]
49 | GTTGATGCGAAAGCAAAC (((..(((....)))))) | 37.1 °C | -13.8 kcal/mol
50 | GATTGGGAAACCAATC ((((((....)))))) | 52.3 °C | -35 kcal/mol
51 | GATGTGAAAACATC (((((....))))) | 49 °C | -28.4 kcal/mol
52 | GACAAGGAAACTTGTC ((((((....)))))) | 51.8 °C | -43.8 kcal/mol
53 | GACAGCGAAAGCTTTGTC ((((((....)))..))) | 37.5 °C | -16 kcal/mol
54 | GAGTACGAAAGTAAACTC ((((((....)))..))) | 35.9 °C | -26.2 kcal/mol
55 | GCCAACGGAAACGCTGGC ((((.((....)).)))) | 52 °C | -40 kcal/mol
56 | CACCGGAAACGGTG (((((....))))) | 60.5 °C | -30 kcal/mol
57 | GCCAAGCGAAAGCCCGGC (((..((....))..))) | 45.8 °C | -20.7 kcal/mol
58 | GATAGCGAAAGCTAAATC ((((((....)))..))) | 27.7 °C | -8.92 kcal/mol
59 | GTTGTGACGAAAGTCAAC (((..(((....)))))) | 49.7 °C | -21.6 kcal/mol
60 | GTAGCCGAAAGGCTTTAC ((((((....)))..))) | 27.3 °C | -7 kcal/mol
61 | GGAAGTCGAAAGACCTCC (((.(((....))).))) | 43.3 °C | -27.1 kcal/mol
62 | GCTGGGCGAAAGCACGGC ((.(.((....)).).)) | 69.1 °C | -21.2 kcal/mol
63 | GTGAAGGCGAAAGCCCAC (((..(((....)))))) | 46.7 °C | -15.6 kcal/mol
64 | GCGCGGCGAAAGCCTAGC ((..(((....)))..)) | 61.1 °C | -26.9 kcal/mol
65 | GATCAATACTTGATC ((((((...)))))) | 42 °C | -30.4 kcal/mol
66 | GAACTGGGAAACCGGTTC ((((.((....)).)))) | 50.1 °C | -39.6 kcal/mol
67 | GATCAACCGTTGATC ((((((...)))))) | 41.1 °C | -38.1 kcal/mol
68 | GATCTGCTATCAGATC ((((((....)))))) | 49.6 °C | -35.3 kcal/mol
69 | GATCTGACGGCAGATC ((((((....)))))) | 51.4 °C | -49.4 kcal/mol
70 | GCGTCGCGAAAGCAAAGC ((.(.((....)).).)) | 62.6 °C | -21.3 kcal/mol
71 | GATCCGTGAGCGGATC ((((((....)))))) | 65.9 °C | -35.6 kcal/mol
72 | GCAGAGCGAAAGCACCGC ((.(.((....)).).)) | 45.4 °C | -14.2 kcal/mol

Row | Sequence | Tm [1] | folding enthalpy [2]
73 | GCCCTGCCGAAAGGCGGC (((..(((....)))))) | 54.9 °C | -9.83 kcal/mol
74 | GCCTGGGGAAACCCAGAC (.(((((....))))).) | 44.5 °C | -14.1 kcal/mol
75 | GATTGTGGAAACACAATC (((((((....))))))) | 56.8 °C | -43.6 kcal/mol
76 | GGTCAGAAATGACC (((((....))))) | 53.6 °C | -28.2 kcal/mol
77 | GATTGGGGAAACCCAGTC ((.((((....)))).)) | 44.7 °C | -24.4 kcal/mol
78 | GACATCACGAAAGTGGTC (((..(((....)))))) | 34.7 °C | -14.5 kcal/mol
79 | GGTAGAGCGAAAGCTACC (((..(((....)))))) | 45.5 °C | -17.3 kcal/mol
80 | GTTCAGCGAAAGCTTAAC (((.(((....))).))) | 40.9 °C | -30.2 kcal/mol
81 | GGCCCAACGAAAGTTGCC (((..(((....)))))) | 32.5 °C | -13.9 kcal/mol
82 | GAGCCCGGAAACGGGTTC ((.((((....)))).)) | 56.7 °C | -27 kcal/mol
83 | GCGGCAAGCCGC ((((....)))) | 68.1 °C | -28.3 kcal/mol
84 | GGGGGTTCGAAAGAACCC (((..(((....)))))) | 58.9 °C | -7.33 kcal/mol
85 | GGTTTCGAAAGAATACC ((((((....))).))) | 38 °C | -25.6 kcal/mol
86 | GATCTTGCATAAGATC ((((((....)))))) | 50.9 °C | -39.9 kcal/mol
87 | GGATGCGAAAGCACCTCC ((((((....)))..))) | 54.6 °C | -14.4 kcal/mol
88 | GCCCCGCGAAAGCAAGGC (((..((....))..))) | 46.5 °C | -16.2 kcal/mol
89 | GTTACAGGAAACTGCAAC (((.(((....))).))) | 35.8 °C | -23.4 kcal/mol
90 | GTACCGGGAAACCGATAC (((.(((....))).))) | 40 °C | -27.7 kcal/mol
91 | GACATCCGAAAGGAGTC (((.(((....)))))) | 45.4 °C | -21.2 kcal/mol
92 | GATCATACGAATGATC ((((((....)))))) | 44.7 °C | -34.4 kcal/mol
93 | GTTAAACGAAAGTTGAAC (((.(((....))).))) | 41.7 °C | -26 kcal/mol
